ChEMBL document CHEMBL4834403, “Design and Synthesis of Novel Epigenetic Inhibitors Targeting Histone Deacetylases, DNA Methyltransferase 1, and Lysine Methyltransferase G9a with In Vivo Efficacy in Multiple Myeloma” (J Med Chem, 2021)
Active and inactive are the calls of the source. The rule behind the calls is not given here.

Experiments:
[1] = Toxicity in mouse assessed as mouse death at 5 mg/kg, ip after 15 mins; type: organism-based; conditions: in vivo, 0.25 h
Outline: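 Observation made during a preliminary pharmacokinetic study with i.p. dosing, n = 5 mice per dose level, with blood extraction after administration.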

[2] = biological target: Histone deacetylase (Homo sapiens) (UniProt Q13547+O15379+Q9UBN7+Q92769+Q9UQL6+Q8WUI4+Q9BY41+Q96DB2+P56524+Q9UKV0+Q969S8); test: Inhibition of HDAC in human MM1.S cells assessed as increase in H3K9Ac at > 1 uM after 48 hrs by Western blot analysis; type: cell-based; conditions: dose microM >1, time 48.0 hrs
Outline: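 MM1.S cells exposed 48 h across a concentration range. Global H3K9Ac and H3K9me2 read by Western blot; run in duplicate.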

[3] = biological target: CYP2C19 (Homo sapiens, UniProt P33261); test: Inhibition of CYP2C19 in human liver microsomes at 10 uM incubated for 10 mins in presence of NADPH by LC-MS/MS analysis relative to control; type: ADME
[4] = Apparent volume of distribution during terminal phase in BALB/c RAG2-/- gammaC-/- mouse at 10 mg/kg, ip measured up to 24 hrs by UPLC-triple quadrupole MS analysis; type: ADME, organism-based; conditions: in vivo, read-out: Vz/F
[5] = Permeability of the compound in PBS/EtOH buffer (70:30) incubated for 18 hrs by UV plate reader based PAMPA assay; type: ADME; conditions: read-out: permeability
[6] = system: MM1.S; test: Induction of DNA hypomethylation in human MM1.S cells assessed as CPG hypomethylation at position 4 at 10 nM measured after 5 days relative to control; type: cell-based; conditions: time 5.0 day
Outline: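 MM1.S cells dosed every day for 5 days at 2 μM or 10 nM. DNA methylation at CpGs of the POU4F2 promoter read by pyrosequencing; run in duplicate.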

Sequence of CYP2C19 (P33261 whole entry): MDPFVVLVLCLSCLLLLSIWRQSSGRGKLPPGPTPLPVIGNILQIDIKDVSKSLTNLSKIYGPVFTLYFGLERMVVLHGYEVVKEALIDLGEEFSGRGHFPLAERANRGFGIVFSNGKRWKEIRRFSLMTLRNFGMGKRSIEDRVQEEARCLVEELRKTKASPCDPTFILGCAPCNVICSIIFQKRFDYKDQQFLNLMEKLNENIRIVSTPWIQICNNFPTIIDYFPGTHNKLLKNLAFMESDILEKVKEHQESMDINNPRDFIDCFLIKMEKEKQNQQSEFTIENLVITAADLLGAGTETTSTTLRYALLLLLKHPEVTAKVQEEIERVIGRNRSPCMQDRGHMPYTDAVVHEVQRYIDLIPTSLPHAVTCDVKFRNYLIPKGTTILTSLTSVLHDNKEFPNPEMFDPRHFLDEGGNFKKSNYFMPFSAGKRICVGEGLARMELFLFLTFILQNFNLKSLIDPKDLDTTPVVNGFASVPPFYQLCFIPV

SMILES	Activity [1]	inhibition [2]	inhibition at 10 min, 10 µM [3] [%]	Vd/F [4] [L]	Papp at 18 h [5] [×10⁻⁶ cm/s]	Activity [6] [%]
COc1cc2c(NCC3CCN(c4ncc(C(=O)NO)cn4)CC3)cc(-c3ccc(C)o3)nc2cc1OCCCN1CCCC1	Toxic	Active				
COc1cc2nc(-c3ccc(C)o3)cc(NCC3CCN(c4ncc(C(=O)NO)cn4)CC3)c2cc1OC			5.6	4.6	0.504	10
